ChEMBL document CHEMBL1136390, “Piperazinyl-linked fluoroquinolone dimers possessing potent antibacterial activity against drug-resistant strains of Staphylococcus aureus” (2003)
In brackets after ≈: the same amount, converted by molar mass.

How the values were obtained:
Assay type in all cases: functional
Staphylococcus aureus [1] = assay: Minimum inhibitory concentration tested against Staphylococcus aureus 1199 strain
Method in brief: (§1)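 MICs against S. aureus strains were read in µg/mL from a dilution series. Stated error for each MIC is ± one dilution.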

Staphylococcus aureus [2] = assay: Minimum inhibitory concentration tested against Staphylococcus aureus 1199-3 strain; method in brief: as §1
Staphylococcus aureus [3] = assay: Minimum inhibitory concentration tested against Staphylococcus aureus 1199B strain; method in brief: as §1
Staphylococcus aureus [4] = assay: Minimum inhibitory concentration tested against methicillin resistant Staphylococcus aureus 494 strain (MRSA 494)
Method in brief: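 MIC in µg/mL against drug-resistant S. aureus strains; error stated as ± one dilution.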

Staphylococcus aureus [5] = assay: Minimum inhibitory concentration tested against vancomycin-insensitive SA (GISA 992 strain); method in brief: as §1

| SMILES | MIC (Staphylococcus aureus [1]) [µg/mL] | MIC (Staphylococcus aureus [2]) [µg/mL] | MIC (Staphylococcus aureus [3]) [µg/mL] | MIC (Staphylococcus aureus [4]) [µg/mL] | MIC (Staphylococcus aureus [5]) [µg/mL] |
| --- | --- | --- | --- | --- | --- |
| O=C(O)c1cn(C2CC2)c2cc(N3CCN(C/C=C/CN4CCN(c5cc6c(cc5F)c(=O)c(C(=O)O)cn6C5CC5)CC4)CC3)c(F)cc2c1=O | 0.03 (≈ 0.042 µM) | 0.06 (≈ 0.0839 µM) | 0.03 (≈ 0.042 µM) | 0.125 (≈ 0.175 µM) | > 16 |
| CCn1cc(C(=O)O)c(=O)c2cnc(N3CCN(Cc4ccc(CN5CCN(c6ncc7c(=O)c(C(=O)O)cn(CC)c7n6)CC5)cc4)CC3)nc21 | 0.5 (≈ 0.705 µM) | 0.5 (≈ 0.705 µM) | 4 (≈ 5.64 µM) | 2 (≈ 2.82 µM) | 8 (≈ 11.3 µM) |
| CCn1cc(C(=O)O)c(=O)c2cc(F)c(N3CCNCC3)cc21 [NORFLOXACIN] | 0.5 (≈ 1.57 µM) | 4 (≈ 12.5 µM) | > 16 | 2 (≈ 6.26 µM) | > 16 |
| O=C(O)c1cn(C2CC2)c2cc(N3CCNCC3)c(F)cc2c1=O [CIPROFLOXACIN] |  | 1 (≈ 3.02 µM) | 8 (≈ 24.1 µM) | 0.5 (≈ 1.51 µM) | > 32 |
| O=C(O)c1cn(C2CC2)c2cc(N3CCN(Cc4cccc(CN5CCN(c6cc7c(cc6F)c(=O)c(C(=O)O)cn7C6CC6)CC5)c4)CC3)c(F)cc2c1=O | 0.06 (≈ 0.0784 µM) | 0.06 (≈ 0.0784 µM) | 0.125 (≈ 0.163 µM) | < 0.03 | > 16 |
| CCn1cc(C(=O)O)c(=O)c2cc(F)c(N3CCN(C/C=C/CN4CCN(c5cc6c(cc5F)c(=O)c(C(=O)O)cn6CC)CC4)CC3)cc21 | 0.25 (≈ 0.362 µM) | 0.125 (≈ 0.181 µM) | 0.125 (≈ 0.181 µM) | 0.125 (≈ 0.181 µM) | > 16 |
| CCn1cc(C(=O)O)c(=O)c2cnc(N3CCN(Cc4ccc(CN5CCN(c6cc7c(cc6F)c(=O)c(C(=O)O)cn7C6CC6)CC5)cc4)CC3)nc21 | < 0.03 | < 0.03 | < 0.03 | 0.125 (≈ 0.17 µM) | 2 (≈ 2.71 µM) |
| CCn1cc(C(=O)O)c(=O)c2cnc(N3CCNCC3)nc21 [PIPEMIDIC ACID] | > 16 | > 16 | > 16 |  | > 16 |
| CCn1cc(C(=O)O)c(=O)c2cc(F)c(N3CCN(Cc4ccc(CN5CCN(c6cc7c(cc6F)c(=O)c(C(=O)O)cn7C6CC6)CC5)cc4)CC3)cc21 | < 0.03 | < 0.03 | 0.06 (≈ 0.0797 µM) |  | 4 (≈ 5.31 µM) |
| O=C(O)c1cn(C2CC2)c2cc(N3CCN(Cc4cccc(CN5CCN(c6cc7c(cc6F)c(=O)c(C(=O)O)cn7C6CC6)CC5)n4)CC3)c(F)cc2c1=O | < 0.03 | < 0.03 | < 0.03 | 0.06 (≈ 0.0783 µM) | 8 (≈ 10.4 µM) |
| O=C(O)c1cn(C2CC2)c2cc(N3CCN(Cc4ccc(CN5CCN(c6cc7c(cc6F)c(=O)c(C(=O)O)cn7C6CC6)CC5)cc4)CC3)c(F)cc2c1=O | 0.125 (≈ 0.163 µM) | 0.125 (≈ 0.163 µM) | 0.125 (≈ 0.163 µM) | 0.125 (≈ 0.163 µM) | 4 (≈ 5.23 µM) |
| CCn1cc(C(=O)O)c(=O)c2cc(F)c(N3CCN(Cc4ccc(CN5CCN(c6cc7c(cc6F)c(=O)c(C(=O)O)cn7CC)CC5)cc4)CC3)cc21 | 0.06 (≈ 0.081 µM) | 0.06 (≈ 0.081 µM) | 1 (≈ 1.35 µM) | 0.06 (≈ 0.081 µM) | 4 (≈ 5.4 µM) |
| O=C(O)c1cn(C2CC2)c2cc(N3CCN(Cc4ccc(-c5ccc(CN6CCN(c7cc8c(cc7F)c(=O)c(C(=O)O)cn8C7CC7)CC6)cc5)cc4)CC3)c(F)cc2c1=O | 4 (≈ 4.76 µM) | 8 (≈ 9.51 µM) | 8 (≈ 9.51 µM) |  | > 16 |
